The source of these data is ChEMBL document CHEMBL1828498, “Identification and characterization of a novel integrin-linked kinase inhibitor” (J Med Chem, 2011).

The test system of assay [1] is 3-phosphoinositide dependent protein kinase-2, PDK2. The assay is described as follows: Inhibition of PDK2 in human PC3 cells assessed as Akt Ser-473 dephosphorylation by Western blot analysis. In kind it is functional, cell-based. Particulars: PC-3. Put shortly: (§1)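 Cells exposed 24 h in 5% FBS medium, final DMSO 0.1%; lysed in 1% SDS/10 mM EDTA/50 mM Tris pH 8.1, equal protein on SDS-PAGE, nitrocellulose, primary antibody 1:1000 at 4°C for 2 h, HRP secondary 1:5000, ECL detection; blots representative of three independent experiments.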

Assay [2] deals with T1, 3-phosphoinositide-dependent protein kinase 1 (Homo sapiens) (UniProt O15530).
T1 sequence (whole entry): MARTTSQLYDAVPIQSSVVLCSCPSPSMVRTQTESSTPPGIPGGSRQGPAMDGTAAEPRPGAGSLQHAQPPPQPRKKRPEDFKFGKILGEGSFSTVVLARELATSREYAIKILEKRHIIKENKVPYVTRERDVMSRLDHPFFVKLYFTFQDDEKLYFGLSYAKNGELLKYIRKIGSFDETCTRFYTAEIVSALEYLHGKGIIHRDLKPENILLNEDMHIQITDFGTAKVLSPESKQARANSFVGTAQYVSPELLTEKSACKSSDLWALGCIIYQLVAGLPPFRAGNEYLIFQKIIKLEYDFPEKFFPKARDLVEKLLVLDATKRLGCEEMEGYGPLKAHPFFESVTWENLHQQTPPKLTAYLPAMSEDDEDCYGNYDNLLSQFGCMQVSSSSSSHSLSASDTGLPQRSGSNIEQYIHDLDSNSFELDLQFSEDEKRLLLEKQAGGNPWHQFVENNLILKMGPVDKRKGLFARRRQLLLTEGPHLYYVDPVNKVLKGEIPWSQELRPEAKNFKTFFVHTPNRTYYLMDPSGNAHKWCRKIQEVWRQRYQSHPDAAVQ
As to the kind of experiment: Inhibition of PDK2 in human PC3 cells assessed as Akt Thr-308 dephosphorylation by Western blot analysis. The class given is functional, cell-based. Particulars: PC-3. Put shortly: as §1
For orientation: Immunoblotting shows a protein as a band on a membrane.

Calls of active or inactive are those of the source. How the calls were made is not given here.

For `NCCCC[C@H](N)C(=O)Nc1ccc(-n2nc(C(F)(F)F)cc2-c2ccc(-c3ccc(C(F)(F)F)cc3)cc2)cc1`, the inhibition entry in assay [1] and in assay [2] was “inactive” throughout.
As for `CCNC(=O)c1cc(-c2ccc3ccc4ccccc4c3c2)n(-c2ccc(NC(=O)CCN)cc2)n1`, the inhibition result in assay [1] and in assay [2] was “inactive” throughout.
Consider `NCCC(=O)Nc1ccc(-n2nc(C(F)(F)F)cc2-c2ccc3c(c2)oc2ccccc23)cc1`, for which the inhibition entry in assay [1] and in assay [2] was “inactive” throughout.
Regarding `CC(=O)Nc1ccc(S(=O)(=O)N2CCN(c3ccc(-n4nc(C(F)(F)F)cc4-c4ccc5c(ccc6ccccc65)c4)cc3)CC2)cc1`, the inhibition result in assay [1] and in assay [2] was “inactive” throughout.
In the case of `CCNC(=O)c1cc(-c2ccc3ccc4ccccc4c3c2)n(-c2ccc(NC(=O)CN)cc2)n1`, the inhibition entry in assay [1] and in assay [2] was “inactive” each time.
With `O=[N+]([O-])c1ccc(S(=O)(=O)N2CCN(c3ccc(-n4nc(C(F)(F)F)cc4-c4ccc5c(ccc6ccccc65)c4)cc3)CC2)c([N+](=O)[O-])c1`, the inhibition entry in assay [1] and in assay [2] was “inactive” throughout.
On to `NC(=O)c1cccc(C(=O)N2CCN(c3ccc(-n4nc(C(F)(F)F)cc4-c4ccc5c(ccc6ccccc65)c4)cc3)CC2)c1`, for which the inhibition entry in assay [1] and in assay [2] was “inactive” throughout.
As for `CNC(=O)c1cc(-c2ccc3c(ccc4ccccc43)c2)n(-c2ccc(NC(=O)CN)cc2)n1`, the inhibition entry in assay [1] and in assay [2] was “inactive” each time.
In the case of `CNC(=O)CCc1cc(-c2ccc(-c3ccc(C(F)(F)F)cc3)cc2)n(-c2ccc(N3CCOCC3)cc2)n1`, the inhibition entry in assay [1] and in assay [2] was “inactive” each time.
For the compound `NC(Cc1ccccc1)C(=O)Nc1ccc(-n2nc(C(F)(F)F)cc2-c2ccc(-c3ccc(C(F)(F)F)cc3)cc2)cc1` (stereo not drawn), the inhibition result in assay [1] and in assay [2] was “inactive” in each case.
As to `CNC(=O)c1cc(-c2ccc(-c3ccc(C(F)(F)F)cc3)cc2)n(-c2ccc(NC(=O)CCN)cc2)n1`, the inhibition entry in assay [1] and in assay [2] was “inactive” in each case.
For `NCCC(=O)Nc1ccc(-n2nc(C(F)(F)F)cc2-c2ccc(-c3ccc(C(F)(F)F)cc3)cc2)cc1`, the inhibition result in assay [1] and in assay [2] was “inactive” throughout.
As for `CNC(=O)CCc1cc(-c2ccc(-c3ccc(C#N)cc3)cc2)n(-c2ccc(N3CCNCC3)cc2)n1`, the inhibition result in assay [1] and in assay [2] was “inactive” each time.
In the case of `NC(=O)CNc1ccc(-n2nc(C(F)(F)F)cc2-c2ccc3c(ccc4ccccc43)c2)cc1`, the inhibition entry in assay [1] and in assay [2] was “inactive” throughout.
As for `CC(=O)c1cc(C(=O)N2CCN(c3ccc(-n4nc(C(F)(F)F)cc4-c4ccc5c(ccc6ccccc65)c4)cc3)CC2)ccc1Cl`, the inhibition entry in assay [1] and in assay [2] was “inactive” throughout.
Turning to `NC(=O)CCNc1ccc(-n2nc(C(F)(F)F)cc2-c2ccc3c(ccc4ccccc43)c2)cc1`, the inhibition entry in assay [1] and in assay [2] was “inactive” throughout.
For the compound `CNC(=O)c1cc(-c2ccc3c(ccc4ccccc43)c2)n(-c2ccc(NC(=O)CCN)cc2)n1`, the inhibition entry in assay [1] and in assay [2] was “inactive” in each case.
Regarding `CC(C)NC(=O)c1cc(-c2ccc(-c3ccc(C(F)(F)F)cc3)cc2)n(-c2ccc(NC(=O)CCN)cc2)n1`, the inhibition entry in assay [1] and in assay [2] was “inactive” throughout.
For the compound `CCNC(=O)c1cc(-c2ccc(-c3ccc(C(F)(F)F)cc3)cc2)n(-c2ccc(NC(=O)CCN)cc2)n1`, the inhibition entry in assay [1] and in assay [2] was “inactive” each time.
For `CNC(=O)c1cc(-c2ccc(-c3ccc(C(F)(F)F)cc3)cc2)n(-c2ccc(N3CCNCC3)cc2)n1`, the inhibition result in assay [1] and in assay [2] was “inactive” in each case.
On to `CCC(C)C(N)C(=O)Nc1ccc(-n2nc(C(F)(F)F)cc2-c2ccc(-c3ccc(C(F)(F)F)cc3)cc2)cc1` (stereo not drawn), for which the inhibition result in assay [1] and in assay [2] was “inactive” each time.
In the case of `CC(C)CC(N)C(=O)Nc1ccc(-n2nc(C(F)(F)F)cc2-c2ccc(-c3ccc(C(F)(F)F)cc3)cc2)cc1` (stereo not drawn), the inhibition result in assay [1] and in assay [2] was “inactive” throughout.
Turning to `O=C(Nc1ccc(-n2nc(C(F)(F)F)cc2-c2ccc3c(ccc4ccccc43)c2)cc1)N1CCOCC1`, the inhibition result in assay [1] and in assay [2] was “inactive” in each case.
In the case of `NS(=O)(=O)Nc1ccc(-n2nc(C(F)(F)F)cc2-c2ccc3c(ccc4ccccc43)c2)cc1`, the inhibition entry in assay [1] and in assay [2] was “inactive” in each case.
With `FC(F)(F)c1ccc(-c2ccc(-c3cc(C(F)(F)F)nn3-c3ccc(N4CCNCC4)cc3)cc2)cc1`, the inhibition entry in assay [1] and in assay [2] was “inactive” throughout.
In the case of `CNC(=O)CCc1cc(-c2ccc(-c3ccc(C(F)(F)F)cc3)cc2)n(-c2ccc(NC(=O)CCN)cc2)n1`, the inhibition result in assay [1] and in assay [2] was “inactive” throughout.
`O=C(c1ccc([N+](=O)[O-])cc1)N1CCN(c2ccc(-n3nc(C(F)(F)F)cc3-c3ccc4c(ccc5ccccc54)c3)cc2)CC1`: the inhibition entry in assay [1] and in assay [2] was “inactive” each time.
Consider `NCCC(=O)Nc1ccc(-n2nc(C(F)(F)F)cc2-c2ccc3c(ccc4ccccc43)c2)cc1`, for which the inhibition result in assay [1] and in assay [2] was “inactive” each time.
In the case of `O=C(c1ccncc1)N1CCN(c2ccc(-n3nc(C(F)(F)F)cc3-c3ccc4c(ccc5ccccc54)c3)cc2)CC1`, the inhibition result in assay [1] and in assay [2] was “inactive” in each case.
For the compound `CCNC(=O)CCc1cc(-c2ccc(-c3ccc(C(F)(F)F)cc3)cc2)n(-c2ccc(N3CCNCC3)cc2)n1`, the inhibition entry in assay [1] was “Active”. For the same compound, the inhibition entry in assay [2] was “inactive”.
In the same order, the values of `CC(C)NC(=O)CCc1cc(-c2ccc(-c3ccc(C(F)(F)F)cc3)cc2)n(-c2ccc(NC(=O)CCN)cc2)n1` are “inactive” and “inactive”.
In the same order, the values of `NCC(=O)Nc1ccc(-n2nc(C(F)(F)F)cc2-c2ccc3c(c2)oc2ccccc23)cc1` are “inactive” and “inactive”.
`O=C1CCC(=O)N1c1ccc(-n2nc(C(F)(F)F)cc2-c2ccc3c(ccc4ccccc43)c2)cc1`: the inhibition entry in assay [1] and in assay [2] was “inactive” each time.
Consider `COc1ccc(S(=O)(=O)N2CCN(c3ccc(-n4nc(C(F)(F)F)cc4-c4ccc5c(ccc6ccccc65)c4)cc3)CC2)cc1`, for which the inhibition result in assay [1] and in assay [2] was “inactive” in each case.
Turning to `NC(=O)c1ccc(C(=O)N2CCN(c3ccc(-n4nc(C(F)(F)F)cc4-c4ccc5c(ccc6ccccc65)c4)cc3)CC2)cc1`, the inhibition entry in assay [1] and in assay [2] was “inactive” each time.
As to `O=C(c1ccc(OC(F)(F)F)cc1)N1CCN(c2ccc(-n3nc(C(F)(F)F)cc3-c3ccc4c(ccc5ccccc54)c3)cc2)CC1`, the inhibition entry in assay [1] and in assay [2] was “inactive” each time.
Regarding `CC(=O)c1ccc(S(=O)(=O)N2CCN(c3ccc(-n4nc(C(F)(F)F)cc4-c4ccc5c(ccc6ccccc65)c4)cc3)CC2)cc1`, the inhibition result in assay [1] and in assay [2] was “inactive” in each case.
Take `CNC(=O)c1cc(-c2ccc3ccc4ccccc4c3c2)n(-c2ccc(NC(=O)CN)cc2)n1`: the inhibition entry in assay [1] and in assay [2] was “inactive” in each case.
`CNC(=O)CCc1cc(-c2ccc3c(ccc4ccccc43)c2)n(-c2ccc(N3CCNCC3)cc2)n1`: the inhibition entry in assay [1] and in assay [2] was “inactive” each time.
Turning to `NCC(=O)Nc1ccc(-n2nc(C(F)(F)F)cc2-c2ccc3ccc4ccccc4c3c2)cc1`, the inhibition entry in assay [1] and in assay [2] was “inactive” in each case.
`COc1cc([N+](=O)[O-])ccc1S(=O)(=O)N1CCN(c2ccc(-n3nc(C(F)(F)F)cc3-c3ccc4c(ccc5ccccc54)c3)cc2)CC1`: the inhibition result in assay [1] and in assay [2] was “inactive” throughout.
Regarding `NCCCC[C@H](N)C(=O)Nc1ccc(-n2nc(C(F)(F)F)cc2-c2ccc3c(ccc4ccccc43)c2)cc1`, the inhibition entry in assay [1] and in assay [2] was “inactive” in each case.
Consider `O=[N+]([O-])c1ccc(S(=O)(=O)N2CCN(c3ccc(-n4nc(C(F)(F)F)cc4-c4ccc5c(ccc6ccccc65)c4)cc3)CC2)cc1`, for which the inhibition result in assay [1] and in assay [2] was “inactive” in each case.
For `O=C(c1ccc(Cl)c([N+](=O)[O-])c1)N1CCN(c2ccc(-n3nc(C(F)(F)F)cc3-c3ccc4c(ccc5ccccc54)c3)cc2)CC1`, the inhibition entry in assay [1] and in assay [2] was “inactive” in each case.
